Results on four molecules are retold here after ChEMBL document CHEMBL4038305, “Benzoxaborole Antimalarial Agents. Part 5. Lead Optimization of Novel Amide Pyrazinyloxy Benzoxaboroles and Identification of a Preclinical Candidate” (J Med Chem, 2017).

Series [1] has as its system Plasmodium berghei. As to the kind of experiment: Antimalarial activity against Plasmodium berghei infected in Swiss Webster mouse assessed as mouse survival rate at 200 mg/kg administered once daily via oral gavage for 4 consecutive days beginning 1 hr after infection measured on day 17 post infection relative to control. The format is functional. A digest of the protocol:
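P. berghei-infected erythrocytes taken from a previously infected mouse were injected intraperitoneally. Oral dosing, once daily for 4 consecutive days, began 1 h after infection, in polyethylene glycol 300/propylene glycol/water (55/25/20 by weight). Chloroquine at 30 mg/kg was the positive control, with a vehicle-only group. Percent survival was recorded daily from day 4 to day 20.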

Series [2] relates to Lymphocyte. Briefly: Genotoxicity in human lymphocytes at 0.5 to 355 ug/mL after 3 hrs in presence of rat liver S9 fraction by micronucleus assay. The settings on record: s9, 3 h. The format is toxicity, cell-based.
The subject of series [3] is Plasmodium berghei. As to the kind of experiment: Antimalarial activity against Plasmodium berghei infected in Swiss Webster mouse assessed as mouse survival rate at 1 mg/kg administered once daily via oral gavage for 4 consecutive days beginning 1 hr after infection measured on day 4 post infection relative to control. The format is functional. A digest of the protocol:
(§1)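 Mice given an intraperitoneal injection of P. berghei-infected erythrocytes taken from a previously infected animal. Oral dosing once daily for 4 consecutive days, starting 1 h after infection. Vehicle: polyethylene glycol 300/propylene glycol/water (weight ratio 55/25/20). Percent survival recorded daily from day 4 to day 20. Chloroquine 30 mg/kg and vehicle-only groups served as controls.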

Series [4] concerns Plasmodium berghei. As to the kind of experiment: Antimalarial activity against Plasmodium berghei infected in Swiss Webster mouse assessed as mouse survival rate at 1 mg/kg administered once daily via oral gavage for 4 consecutive days beginning 1 hr after infection measured on day 5 post infection relative to control. The class given is functional. An outline of the steps: as §1

For series [5], the system named is Plasmodium berghei. Briefly: Antimalarial activity against Plasmodium berghei infected in Swiss Webster mouse assessed as mouse survival rate at 0.3 mg/kg administered once daily via oral gavage for 4 consecutive days beginning 1 hr after infection measured on day 8 post infection relative to control. The class given is functional. A digest of the protocol:
as §1

A short description of series [6]: Tmax in Beagle dog plasma at 5 mg/kg, po via gavage by HPLC/MS analysis. The class given is ADME, organism-based, Canis lupus familiaris.
Series [7] can be described thus: Terminal half life in Sprague-Dawley rat at 5 mg/kg, po via gavage by HPLC/MS analysis. The class given is ADME, organism-based. The note with it: in vivo, read-out: beta t1/2 (converted).
The test system of series [8] is Plasmodium falciparum. As to the kind of experiment: Antimalarial activity against Plasmodium falciparum Dd2 infected in human erythrocytes assessed as reduction in [3H]-hypoxanthine incorporation preincubated for 24 hrs followed by [3H]-hypoxanthine addition measured after 24 hrs by scintillation counting method. The class given is functional, cell-based.
In series [9] the test system is Plasmodium falciparum. As to the kind of experiment: Antimalarial activity against Plasmodium falciparum D6 infected in human erythrocytes assessed as reduction in [3H]-hypoxanthine incorporation preincubated for 24 hrs followed by [3H]-hypoxanthine addition measured after 24 hrs by scintillation counting method. The class given is functional, cell-based.
Series [10] relates to Plasmodium falciparum. Briefly: Antimalarial activity against intraerythrocytic stage of Plasmodium falciparum assessed as time required to clear 99.9% of initial parasite population at 100 times IC50 preincubated for 24 hrs followed by [3H]-hypoxanthine addition measured after 24 hrs by scintillation counting method. The class given is functional. A digest of the protocol:
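In vitro P. falciparum parasite reduction ratio assay run at 10×, 30× and 100× IC50. Derived parameters: lag phase (time to maximal killing), PRR (parasites killed per life cycle) and PCT99.9% (time to clear 99.9% of the initial parasite population).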

The subject of series [11] is Salmonella typhimurium. As to the kind of experiment: Genotoxicity in Salmonella typhimurium TA98 assessed as number of revertants per plate at 50 ug/plate in absence of rat liver S9 fraction by Ames test (reference value: 14 +/- 6). The format is toxicity. The settings on record: salmonella enterica subsp. enterica serovar typhimurium. Background: The Ames test detects mutagens through reverse mutation in bacteria.

Series [12] concerns Salmonella typhimurium. Briefly: Genotoxicity in Salmonella typhimurium TA98 assessed as number of revertants per plate at 1.5 ug/plate in presence of rat liver S9 fraction by Ames test (reference value: 19 +/- 8). The class given is toxicity. The settings on record: salmonella enterica subsp. enterica serovar typhimurium.
In series [13] the test system is Salmonella typhimurium. Briefly: Genotoxicity in Salmonella typhimurium TA98 assessed as number of revertants per plate at 5000 ug/plate in presence of rat liver S9 fraction by Ames test (reference value: 19 +/- 8). The class given is toxicity. The settings on record: salmonella enterica subsp. enterica serovar typhimurium.
Series [14] has as its system Salmonella typhimurium. As to the kind of experiment: Genotoxicity in Salmonella typhimurium TA100 assessed as number of revertants per plate at 5000 ug/plate in absence of rat liver S9 fraction by Ames test (reference value: 154 +/- 9). The settings on record: salmonella enterica subsp. enterica serovar typhimurium. The format is toxicity.
The test system of series [15] is Salmonella typhimurium. Briefly: Genotoxicity in Salmonella typhimurium TA100 assessed as number of revertants per plate at 1500 ug/plate in presence of rat liver S9 fraction by Ames test (reference value: 141 +/- 1). The format is toxicity. The note with it: salmonella enterica subsp. enterica serovar typhimurium.
Series [16] has as its system Salmonella typhimurium. Briefly: Genotoxicity in Salmonella typhimurium TA100 assessed as number of revertants per plate at 5000 ug/plate in presence of rat liver S9 fraction by Ames test (reference value: 141 +/- 1). The class given is toxicity. The note with it: salmonella enterica subsp. enterica serovar typhimurium.
The test system of series [17] is Salmonella typhimurium. As to the kind of experiment: Genotoxicity in Salmonella typhimurium TA1537 assessed as number of revertants per plate at 15 ug/plate in absence of rat liver S9 fraction by Ames test (reference value: 19 +/- 9). The class given is toxicity. The note with it: salmonella enterica subsp. enterica serovar typhimurium.
The test system of series [18] is Salmonella typhimurium. Briefly: Genotoxicity in Salmonella typhimurium TA1537 assessed as number of revertants per plate at 50 ug/plate in absence of rat liver S9 fraction by Ames test (reference value: 19 +/- 9). The format is toxicity. The settings on record: salmonella enterica subsp. enterica serovar typhimurium.
Series [19] concerns Salmonella typhimurium. Briefly: Genotoxicity in Salmonella typhimurium TA1537 assessed as number of revertants per plate at 50 ug/plate in presence of rat liver S9 fraction by Ames test (reference value: 11 +/- 4). The note with it: salmonella enterica subsp. enterica serovar typhimurium. The class given is toxicity.
The subject of series [20] is Salmonella typhimurium. Briefly: Genotoxicity in Salmonella typhimurium TA1537 assessed as number of revertants per plate at 150 ug/plate in presence of rat liver S9 fraction by Ames test (reference value: 11 +/- 4). The format is toxicity. The settings on record: salmonella enterica subsp. enterica serovar typhimurium.
Series [21] has as its system Escherichia coli. Briefly: Genotoxicity in Escherichia coli WP2uvrA assessed as number of revertants per plate at 15 ug/plate in presence of rat liver S9 fraction by Ames test (reference value: 42 +/- 6). The format is toxicity.
Series [22] has as its system Escherichia coli. Briefly: Genotoxicity in Escherichia coli WP2uvrA assessed as number of revertants per plate at 5000 ug/plate in presence of rat liver S9 fraction by Ames test (reference value: 42 +/- 6). The class given is toxicity.
Series [23] relates to Lymphocyte. As to the kind of experiment: Genotoxicity in human lymphocytes assessed as replication index at 160 ug/mL after 3 hrs in presence of rat liver S9 fraction by micronucleus assay relative to control. The class given is toxicity, cell-based. The note with it: s9, 3 h. A digest of the protocol: (§2)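 Human lymphocytes exposed for 3 h with or without rat liver S9, or 28 h without S9, with 1% DMSO as vehicle control. Replication index = (binucleated + 2 × multinucleated cells)/total cells. Cytotoxicity (%) = 100 − (RI treated/RI vehicle) × 100.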

Series [24] relates to Lymphocyte. As to the kind of experiment: Genotoxicity in human lymphocytes assessed as replication index at 80 ug/mL after 3 hrs in absence of rat liver S9 fraction by micronucleus assay relative to control. The format is toxicity, cell-based. A digest of the protocol: as §2
For series [25], the system named is Lymphocyte. As to the kind of experiment: Genotoxicity in human lymphocytes assessed as replication index at 80 ug/mL after 28 hrs in absence of rat liver S9 fraction by micronucleus assay relative to control. The class given is toxicity, cell-based. A digest of the protocol:
as §2

The test system of series [26] is Lymphocyte. Briefly: Genotoxicity in human lymphocytes assessed as increase in frequency of micronucleated cells at 80 ug/mL after 28 hrs in absence of rat liver S9 fraction by micronucleus assay (reference value: 0.74%). The format is toxicity, cell-based.
Series [27] deals with Lymphocyte. Briefly: Genotoxicity in human lymphocytes assessed as increase in frequency of micronucleated cells at 40 ug/mL after 28 hrs in absence of rat liver S9 fraction by micronucleus assay (reference value: 0.74%). The class given is toxicity, cell-based.
The next series has as its system Rattus norvegicus. As to the kind of experiment: Genotoxicity in rat assessed as change in polychromatic erythrocytes in bone marrow at 1000 mg/kg administered via oral gavage measured after 24 hrs post dose by micronucleus assay relative to control. The note with it: in vivo. The class given is toxicity, organism-based.

Regarding `CCCC1(O)CN(C(=O)c2cnc(Oc3ccc4c(c3C)B(O)OC4)cn2)C1`, the survival at 200 mg/kg in the series with Plasmodium berghei [1] came out at 0%.

Take `Cc1c(Oc2cnc(C(=O)NCCO)cn2)ccc2c1B(O)OC2`: in the series with Lymphocyte [2], the Activity entry is “Non-Toxic”.

As to `Cc1c(Oc2cnc(C(=O)NC(C)CO)cn2)ccc2c1B(O)OC2` (stereo not drawn), the figures for the survival at 1 mg/kg with Plasmodium berghei [3] and in the series with Plasmodium berghei [4] were 100% and 20%, respectively. Also, the survival at 0.3 mg/kg in the series with Plasmodium berghei [5] is 0%.

On to `Cc1c(Oc2cnc(C(=O)N3CC(C)(O)C3)cn2)ccc2c1B(O)OC2`, for which the Tmax (usually the time at which the peak concentration occurs) in series [6] came out at 1.2 h. Moreover, the half-life in [7] was 5.2 h. For the same molecule, the results for the IC50 in the series with Plasmodium falciparum [8] and with Plasmodium falciparum [9] were 53 nM and 62 nM, respectively. Further, the T99.9% in the series on Plasmodium falciparum [10] turned out to be 30 h. Further, the Activity in the series with Salmonella typhimurium [11] was determined as 14; with Salmonella typhimurium [12], 20; with Salmonella typhimurium [13] it was 18; in the series with Salmonella typhimurium [14], 20; in the series with Salmonella typhimurium [15] it was 144; in the series with Salmonella typhimurium [16], 31. Also, the Activity in the series on Salmonella typhimurium [17] was determined as 10; in the series with Salmonella typhimurium [18], 12; with Salmonella typhimurium [19] it was 9; in the series on Salmonella typhimurium [20], 12; with Escherichia coli [21] it was 50; with Escherichia coli [22], 34. Besides, the Activity in the series on Lymphocyte [23] stood at 8%; in the series with Lymphocyte [24] it was 3%; in the series with Lymphocyte [25], 7%; with Lymphocyte [26] it was 1.28%; in the series with Lymphocyte [27], 1.18%; in the series with Rattus norvegicus, 0%.
